# Wee1 stabilizer – inhibitors of human Wee1 degradation; P30291; HeLa Luc-Wee1K328M stability, luciferase luminescence; 100% = proteasome inhibitor MG132 effect; reporter increase, % at 5 µM; actives 1.2% (n = 220,000); AID 1321;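 active = activation above the mean of all tested compounds plus 3 SD, set per screening run, cut at about 8.8% in these data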;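 note: cells exposed to compound for 20 h before luminescence read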
# STAT1 activator – STAT1 signaling activation; NIH 3T3 STAT1-luciferase reporter, IFN-gamma, luminescence; 100% = IFN-gamma alone, no compound; actives 2.6% (n = 200,000); activation (% of control), % at 5.5 µM;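 active = activation above the screen-wide mean activation plus 3 SD, cut at about 130% in these data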
# p97 inhibitor – blocks human p97 ATPase activity; P55072; recombinant p97 ATPase, Kinase-Glo ATP luminescence, 3 h; inhibition, % at 8 µM; actives 0.42% (n = 220,000); in the data active = inhibition above about 15%
# Target sequence (P55072 whole entry, looked up): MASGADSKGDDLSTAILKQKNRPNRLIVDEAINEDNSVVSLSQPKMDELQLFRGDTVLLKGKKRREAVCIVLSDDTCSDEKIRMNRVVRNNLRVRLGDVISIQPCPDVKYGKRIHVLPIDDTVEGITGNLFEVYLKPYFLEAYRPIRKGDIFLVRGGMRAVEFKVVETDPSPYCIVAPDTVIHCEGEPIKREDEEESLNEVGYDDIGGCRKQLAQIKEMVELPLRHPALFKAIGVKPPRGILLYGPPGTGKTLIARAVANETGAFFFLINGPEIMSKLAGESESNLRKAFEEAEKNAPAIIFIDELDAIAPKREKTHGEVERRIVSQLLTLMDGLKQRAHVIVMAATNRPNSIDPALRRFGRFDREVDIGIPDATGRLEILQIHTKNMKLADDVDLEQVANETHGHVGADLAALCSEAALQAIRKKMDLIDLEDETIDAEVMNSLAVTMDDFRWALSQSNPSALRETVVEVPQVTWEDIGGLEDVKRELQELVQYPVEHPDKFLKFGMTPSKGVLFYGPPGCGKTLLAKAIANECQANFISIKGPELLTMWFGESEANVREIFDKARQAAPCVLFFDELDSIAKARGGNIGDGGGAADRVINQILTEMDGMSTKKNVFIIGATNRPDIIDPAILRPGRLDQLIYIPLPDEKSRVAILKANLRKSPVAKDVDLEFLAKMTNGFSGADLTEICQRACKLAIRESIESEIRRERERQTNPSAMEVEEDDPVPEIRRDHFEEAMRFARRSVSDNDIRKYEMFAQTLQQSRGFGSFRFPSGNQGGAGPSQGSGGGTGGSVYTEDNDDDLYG
# APP 5'UTR act – activates APP 5'UTR luciferase reporter | actives 1% (n = 190,000) | AID 1276 | SH-SY5Y APP 5'UTR luciferase reporter, luminescence; zero percent = DMSO vehicle wells | activation, % at 2 µM;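 active = activation above a set limit, based on mean plus 3 SD of controls, cut at about 140% in these data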
# NF-kB expr up – NF-kB expression increase, human neuronal cells. NF-kB reporter expression; active compounds read high. fold change at 12.5 µM. actives 1.6% (n = 190,000); in the data active = fold change above about 3.3
# MDM2 E3 inh – inhibitors of human Mdm2 E3 ubiquitin ligase | Q00987 | cell-based MDM2 ubiquitination luciferase reporter, 2 h; 0 = plate control, 100 = twice control, blank-subtracted | signal enhancement, % at 5 µM | actives 0.11% (n = 210,000) | AID 1230;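 active = signal enhancement of 30% or more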;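 note: luminescence tracks abundance of the self-degrading MDM2-luciferase fusion protein; higher signal means inhibition of MDM2 E3 ligase activity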
#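 test system = mammalian cells stably expressing self-ubiquitinating, self-degrading MDM2 E3–luciferase fusion | quantity = 2000 cells/well | incubation = cell settling 4 h, compound treatment 2 h, both 37 °C | signal = luminescence with SteadyLite reagent, 15 min at room temperature | evaluation = % enhancement relative to plate controls after blank subtraction | benchmarks = plate controls and plate blanks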
# STAT1 act conf – STAT1 activation, confirmation assay | activation (% of control), % at 5.7 µM | shares compounds with STAT1 activator | NIH 3T3 STAT1-luciferase reporter, IFN-gamma potentiation, luminescence; 100% = IFN-gamma EC80 alone, no compound | actives 97% (n = 1,200);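 active = activation above a set limit carried over from the earlier primary STAT1 screen, cut at about 140% in these data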
# NFkB act – counter-screen for STAT1 activators: NF-kappaB activation; HEK293T NF-kB luciferase reporter, TNF-alpha stimulated, luminescence; 100% = TNF-alpha with vehicle only; activation (% of control), % at 5.7 µM; shares compounds with STAT1 activator; actives 43% (n = 1,200);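 active = activation above the mean of solvent-only control wells plus 3 SD, set per campaign, cut at about 130% in these data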;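 note: TNF-alpha given at a submaximal dose yielding about 80% of full reporter signal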
# STAT3 act 2 – human STAT3 activation in STAT1 activator counter-screen. U3A cells STAT3-luciferase reporter, IL-6, luminescence; cells lack STAT1; 100 = IL-6 alone, no compound effect. activation (% of control), % at 5.7 µM. shares compounds with STAT1 activator. actives 46% (n = 1,200);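 active = activation above the solvent-only control well mean plus 3 SD, set per plate batch, cut at about 110% in these data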;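 note: higher means more STAT3 reporter activation so hits are non-selective activators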
# Hits are given with their value; i = inactive; nt = not tested or not shown. Sampled rows, rich in hits. Any-hit rate of the full collection: about 4.6%.
SMILES,Wee1 stabilizer,STAT1 activator,p97 inhibitor,APP 5'UTR act,NF-kB expr up,MDM2 E3 inh,STAT1 act conf,NFkB act,STAT3 act 2
O=c1[nH]c2ccccc2nc1/C=C/c1ccccc1,i,162,i,i,i,i,188,i,121
COc1cc(OC)cc(-c2nc3ccccc3c(=O)o2)c1,i,i,i,i,i,i,nt,nt,nt
CCN(CC)c1ccc2cc(C(=O)Nc3ccccn3)c(=O)oc2c1,i,154,i,i,3.6,i,236,i,i
CC1CCc2c(sc(NC(=O)C3CCCO3)c2C#N)C1 (centres undefined),i,154,i,144,4.6,i,169,134,114
Cc1ccc(N=Cc2ccc(N(C)C)cc2)cc1,i,i,i,i,i,i,nt,nt,nt
Cn1cccc1/C=C1\SC(=O)N(c2ccccc2)C1=O,i,159,i,i,i,i,190,i,i
COc1cccc(/C=N/n2cnc3ccccc32)c1OC,i,162,i,152,4.1,i,205,i,i
Cc1ccc2nc(N3C(=O)C(O)=C(C(=O)c4cc5ccccc5o4)C3c3cccs3)sc2c1 (centres undefined),i,154,i,160,3.7,i,162,i,123
CS(=O)(=O)c1ccc2nc(NC(=O)c3ccc(N4C(=O)CCC4=O)cc3)sc2c1,i,nt,i,nt,nt,i,nt,nt,nt
COc1ccccc1-n1cc(-c2ccc(Cl)cc2)[nH]c1=O,i,i,i,i,i,i,nt,nt,nt
O=C(NNC(=O)C1CCCN(c2ncccn2)C1)c1ccncc1 (centres undefined),i,i,i,i,i,i,nt,nt,nt
CC(=O)Nc1ccc(CN2CCN(CCc3ccccc3)C(CCO)C2)cc1 (centres undefined),i,i,i,i,i,i,nt,nt,nt
Cc1cc(C(=O)COC(=O)c2cc(Cl)ccc2N)c(C)n1Cc1ccco1,i,156,i,171,i,i,185,i,115
Cc1nc2c(N=Nc3ccccc3F)c(N)nn2c(N)c1C#N,i,166,i,i,i,i,146,i,123
COc1ccc(Cn2c(C3CC3)nc3ccc(NC(=O)c4ccco4)cc3c2=O)cc1,i,151.5,i,i,i,i,183.0,i,140.1
Cc1ccc(C(=O)N2CCc3ccccc32)o1,i,164.7,i,158.6,i,i,183.5,i,i
CCOC(=O)c1[nH]c2ccc(Br)cc2c1NC(=O)CCN1CCCC(C)(C)C1,i,i,i,i,i,i,nt,nt,nt
CCOC(=O)N1CCC(NC(=O)C2CCN(C(=O)c3cc4sccc4n3CC)CC2)CC1,i,nt,i,nt,nt,i,nt,nt,nt
CCN(Cc1ccccc1)c1ccc(/C=C(\C#N)c2ccccn2)cc1,i,167,i,i,i,i,197,143,113
O=C1CC(/C=C/c2ccc(Cl)cc2)=Nc2ccccc2N1,i,176.9,i,i,3.65,i,198.4,145.4,120.4
Cc1nn(-c2ccccc2)c(N)c1N=Nc1ccccc1,i,176,i,156,6.8,i,198,140,141
COc1ccccc1C1CCN(C(=O)c2cccc([N+](=O)[O-])c2)CC1,i,nt,i,nt,nt,i,nt,nt,nt
O=C(Nc1ccccc1F)C1CCCN(S(=O)(=O)c2ccccc2)C1 (centres undefined),i,i,i,i,i,i,nt,nt,nt
Oc1ccc(N=Nc2n[nH]c(-c3ccccc3)n2)cc1,i,172,i,146,6.3,i,185,i,i
O=c1c2c(nc3cc(-c4ccc(Br)cc4)[nH]n13)CCCC2,i,205,i,174,i,i,281,151,i
SMILES,Wee1 stabilizer,STAT1 activator,p97 inhibitor,APP 5'UTR act,NF-kB expr up,MDM2 E3 inh,STAT1 act conf,NFkB act,STAT3 act 2
Cn1cc(-c2nnc(-c3ccccc3)o2)c2ccccc21,10.0,158.7,i,i,5.18,i,258.3,i,129.5
O=C1COc2ccccc2CN1,i,i,i,i,i,i,nt,nt,nt
CCc1ccc(C(=O)CN2CCSC2=N)cc1,i,159,i,i,7.9,i,209,136,i
Cc1csc2nc(CSc3nc4ccccc4o3)cn12,i,i,i,i,i,i,nt,nt,nt
Cc1cccc(-n2c(C)cc(C=C3C(=O)c4ccccc4C3=O)c2C)c1,i,i,i,i,i,i,nt,nt,nt
O=C(OCC(=O)N1CCOCC1)c1ccccc1Cc1ccccc1,i,158,i,i,5.5,i,198,140,137
O=C(CCCc1ccccc1)N1CCc2ccccc21,9.8,180.1,i,i,7.68,i,221.3,136.6,115.4
O=C(c1ccc(Cl)cc1)C1C2C(=O)N(c3ccccc3)C(=O)C2C2CCCN21 (centres undefined),i,i,i,i,i,i,nt,nt,nt
Cc1nc2ccc3nc(NC(=O)c4ccco4)sc3c2s1,i,163.8,i,i,nt,nt,169.6,i,i
Cc1ccc(Nc2ncc3c(n2)CC(C)(C)CC3=O)cc1,i,179,i,158,5.2,i,194,139,119
Cc1cccc(C)c1Nc1c(-c2ccccn2)nc2ccccn12,i,i,i,i,i,i,nt,nt,nt
O=C(CC12CC3CC(CC(C3)C1)C2)NCC(c1ccc(F)cc1)N1CCOCC1 (centres undefined),i,i,i,i,i,i,nt,nt,nt
CCN(Cc1ccncc1)Cc1nc(CC2CC2)no1,i,i,i,i,i,i,nt,nt,nt
CC1(C(=O)OCc2cc(=O)n3cc(Br)ccc3n2)CC1(Cl)Cl (centres undefined),i,161.2,i,i,i,i,167.7,i,i
COc1ccc(-n2ncc3c(NCC(C)C)ncnc32)cc1,i,166,i,195,7,i,260,i,i
O=C(CCl)Nc1ccc(N=Nc2ccccc2)cc1,i,i,i,i,i,i,nt,nt,nt
O=c1c2ccccc2nc(/C=C/c2ccc([N+](=O)[O-])o2)n1CCCO,i,151,i,i,i,i,167,157,i
NC(=S)NNC(=O)c1cccc(Cl)c1,i,nt,i,nt,nt,i,nt,nt,nt
O=C(N/N=C/C(Br)=C\c1ccccc1)c1ccco1,i,nt,i,nt,nt,i,nt,nt,nt
CCOc1nc(C)ccc1-c1noc(-c2ccccn2)n1,i,i,i,i,i,i,nt,nt,nt
COc1ccc(C(=O)Nc2ccc(N3CCN(C(=O)C(C)C)CC3)cc2)cc1[N+](=O)[O-],i,i,i,i,i,i,nt,nt,nt
Nc1cc(=O)[nH]c(SCC(=O)N2N=C(c3ccc4ccccc4c3)CC2c2ccccc2)n1 (centres undefined),i,nt,i,nt,nt,nt,nt,nt,nt
Cc1ccc2nc(-c3ccc(NC(=O)CSc4ccccc4)cc3)[nH]c2c1,i,163,i,i,3.5,i,198,i,i
CC(=O)Nc1cccc(/C(C)=N/Nc2nc3ccccc3s2)c1,i,198,i,160,i,i,200,139,122
Cc1ccc(SCc2cn3cccnc3n2)cc1,i,i,i,i,i,i,nt,nt,nt

# Compound activity from PubChem BioAssay.
